In ChEMBL document CHEMBL1681688, “Design and evaluation of a 2-(2,3,6-trifluorophenyl)acetamide derivative as an agonist of the GPR119 receptor” (Bioorg Med Chem Lett, 2011):

Experiments:
[1] = molecular target: T1, Glucose-dependent insulinotropic receptor (Homo sapiens, UniProt Q8TDV5); assay: Agonist activity against human GPR119 receptor expressed in HEK293 cells assessed as beta-lactamase production by cAMP response element assay; type: functional, cell-based
T1 sequence (Q8TDV5 whole entry): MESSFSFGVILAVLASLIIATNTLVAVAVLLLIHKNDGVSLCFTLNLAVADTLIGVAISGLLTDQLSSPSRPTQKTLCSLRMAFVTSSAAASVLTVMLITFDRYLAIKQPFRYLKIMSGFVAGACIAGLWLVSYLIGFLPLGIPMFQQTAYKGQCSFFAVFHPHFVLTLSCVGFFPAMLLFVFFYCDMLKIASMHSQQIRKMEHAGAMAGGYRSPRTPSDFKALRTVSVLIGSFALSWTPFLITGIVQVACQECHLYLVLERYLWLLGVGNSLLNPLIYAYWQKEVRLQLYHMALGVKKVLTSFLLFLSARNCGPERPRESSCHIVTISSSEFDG

[2] = molecular target: T2, Glucose-dependent insulinotropic receptor (Homo sapiens) (UniProt Q8TDV5); assay: Intrinsic activity against human GPR119 receptor expressed in HEK293 cells assessed as beta-lactamase production by cAMP response element assay; type: functional, cell-based
T2 sequence (whole entry): T1 sequence (Q8TDV5 whole entry)
Outline: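 Human recombinant cell-based cAMP functional assay, read as intrinsic activity. The number of runs varies by compound, with SD reported where n >2.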

[3] = Intrinsic clearance in human liver microsomes; type: ADME, Microsome
[4] = Lipophilicity, log D of the compound; type: physicochemical; conditions: octanol/water

Compound | EC50 [1] [nM] | Intrinsic activity [2] [%] | CLint scaled [3] [mL/min/kg] | logD [4]
CC(CNC(=O)Cc1c(F)ccc(F)c1F)C1CCN(C(=O)OC(C)(C)C)CC1 (stereo not drawn) | 13 | 87 | 230 | 
CC(CNC(=O)Cc1c(F)cccc1F)C1CCN(C(=O)OC(C)(C)C)CC1 (stereo not drawn) | 120 | 101 |  | 3.9
CC(CNC(=O)Cc1ccc(-n2cnnn2)cc1)C1CCN(C(=O)OC(C)(C)C)CC1 (stereo not drawn) | 267 | 72 | > 270 | 
CC1(OC(=O)N2CCC(CCNC(=O)Cc3c(F)ccc(F)c3F)CC2)CC1 | 868 | 111 |  | 3.5
CC1(OC(=O)N2CCC([C@@H](F)CNC(=O)Cc3c(F)ccc(F)c3F)CC2)CC1 | 1380 | 100 | 63.8 | 3.4
CC(C)OC(=O)N1CCC(CCNC(=O)Cc2c(F)ccc(F)c2F)CC1 | 409 | 68 |  | 3.4
C[C@@H](CNC(=O)Cc1c(F)ccc(F)c1F)C1CCN(C(=O)OC2(C)CC2)CC1 | 236 | 97 | 187 | 3.9
CC(C)OC(=O)N1CCC(C(C)CNC(=O)Cc2c(F)ccc(F)c2F)CC1 (stereo not drawn) | 32 | 88 | 205 | 4
CC(CNC(=O)Cc1cc(F)ccc1F)C1CCN(C(=O)OC(C)(C)C)CC1 (stereo not drawn) | 78 | 104 | > 300 | 
CC1(OC(=O)N2CCC([C@H](F)CNC(=O)Cc3c(F)ccc(F)c3F)CC2)CC1 | 80 | 107 | 42.4 | 3.4
C[C@H](CNC(=O)Cc1c(F)ccc(F)c1F)C1CCN(C(=O)OC2(C)CC2)CC1 | 44 | 124 | > 300 | 3.9

Second part, the compound after the results:

EC50 [1] [nM] | Intrinsic activity [2] [%] | CLint scaled [3] [mL/min/kg] | logD [4] | Compound
884 | 47 | 136 |  | CC(CNC(=O)Cc1ccc(S(C)(=O)=O)cc1)C1CCN(C(=O)OC(C)(C)C)CC1 (stereo not drawn)
5980 | 100 | 247 |  | CC(CNC(=O)Cc1ccccc1)C1CCN(C(=O)OC(C)(C)C)CC1 (stereo not drawn)
75 | 107 | > 300 |  | CC(CNC(=O)Cc1cccc(F)c1F)C1CCN(C(=O)OC(C)(C)C)CC1 (stereo not drawn)
340 | 102 | > 300 |  | CC(CNC(=O)Cc1cccc(F)c1)C1CCN(C(=O)OC(C)(C)C)CC1 (stereo not drawn)
808 | 97 | > 300 |  | CC(CNC(=O)Cc1ccccc1F)C1CCN(C(=O)OC(C)(C)C)CC1 (stereo not drawn)
